Assay results pooled from the literature.
Compare with care: the assays were run in different laboratories.

| SMILES | tested on | test | test system | setting | measurement | result |
| --- | --- | --- | --- | --- | --- | --- |
| O=c1c2ccccc2[se]n1-c1ccccc1 | HEK293 | cell growth or viability, MTT |  | 125 µM, 72 h | inhibition | 43% |
| CCCCCCCc1cc(=O)c2ccccc2[nH]1 | HEK293 | cell growth or viability |  |  | IC50 | > 10 µM |
| NNC(=O)c1ccncc1 | Mycolicibacterium phlei | microbial growth |  |  | MIC | > 8 µg/mL |
| CNCCN(C)C(=O)Oc1c(Br)c(C)nc(C)c1-c1ccc(Oc2ccc(OC(F)(F)F)cc2)cc1 | HEK293 | cell growth or viability |  |  | IC50 | > 10 µM |
| Cc1cccc2[nH]cc(CNCC3(N4CCCC4)COC3)c12 | GBM6 | cell growth or viability |  | 30 µM, 48 h | viability | 77.5% |
| CO[C@H]1/C=C/O[C@@]2(C)Oc3c(C)c(O)c4c(O)c(c(/C=N/N5CCN(C)CC5)c(O)c4c3C2=O)NC(=O)/C(C)=C\C=C\[C@H](C)[C@H](O)[C@@H](C)[C@@H](O)[C@@H](C)[C@H](OC(C)=O)[C@@H]1C | Mycobacterium avium | microbial growth | ATCC25291 |  | MIC | 3.1 µg/mL |
| Cc1cccc2c(CNCC3(N4CCCC4)COC3)c[nH]c12 | T98G | cell growth or viability |  | 30 µM, 48 h | viability | 34.1% |
| CO[C@H]1/C=C/O[C@@]2(C)Oc3c(C)c(O)c4c(O)c(c(/C=N/N5CCN(C)CC5)c(O)c4c3C2=O)NC(=O)/C(C)=C\C=C\[C@H](C)[C@H](O)[C@@H](C)[C@@H](O)[C@@H](C)[C@H](OC(C)=O)[C@@H]1C | Mycolicibacterium phlei | microbial growth |  |  | MIC | 0.03 µg/mL |
| CNCCCN(C)C(=O)Oc1c(Br)c(C)nc(C)c1-c1ccc(Oc2ccc(OC(F)(F)F)cc2)cc1 | HEK293 | cell growth or viability |  |  | IC50 | > 10 µM |
| CO[C@H]1/C=C/O[C@@]2(C)Oc3c(C)c(O)c4c(O)c(c(/C=N/N5CCN(C)CC5)c(O)c4c3C2=O)NC(=O)/C(C)=C\C=C\[C@H](C)[C@H](O)[C@@H](C)[C@@H](O)[C@@H](C)[C@H](OC(C)=O)[C@@H]1C | Mycobacterium avium | microbial growth |  | 6 days | MIC | < 0.78 µM |
| N.N.[Cl][Pt][Cl] | SK-MEL-28 | cell growth or viability, resazurin |  | dark | EC50 | 3.12 µM |
| Cc1nc(C)c(-c2ccc(Oc3ccc(OC(F)(F)F)cc3)cc2)c(OC(=O)N(CCNC(C)C)C(C)C)c1Br | HEK293 | cell growth or viability |  |  | IC50 | > 10 µM |
| COC(=O)C1=C(C)NC(C)=C(C(=O)OCCN(C)Cc2ccccc2)C1c1cccc([N+](=O)[O-])c1 (stereo not shown) | Vesicular stomatitis virus | viral entry, inhibitor | Vero C1008 | pseudovirus | IC50 | 25 to 70 µM |
